For experiment [1], the system named is B16-F10. Briefly: Antiproliferative activity against mouse B16F10 cells after 48 hrs by MTT assay. In kind it is functional, cell-based. To be noted: B16-F10, 48 h. A digest of the protocol:
(§1)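 Cells grown to log phase in RPMI 1640 with 10% FBS, seeded at 2×10^4 cells/mL, then left 24 h at 37 °C, 5% CO2 before dosing at pre-set concentrations. […] After 48 h exposure, MTT (2.5 mg/mL in PBS) was added for 4 h, then SDS/isobutyl alcohol/HCl extraction overnight at 37 °C, and OD read at 570 nm. Triplicate wells per concentration; each assay run at least three times; IC50 derived.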

In another experiment the test system is HepG2. Briefly: Antiproliferative activity against human HepG2 cells after 48 hrs by MTT assay. The experiment is classed as functional, cell-based. Conditions: HepG2, 48 h. In a few lines: as §1
Experiment [2] can be described thus: Inhibition of bovine brain tubulin polymerization after 20 mins by turbidimetry. On the set-up: species or system Bos taurus. In a few lines:
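Bovine brain tubulin, purified in-house, used at 10 μM in glutamate buffer and preincubated with varying compound concentrations at 30 °C, then cooled to 0 °C. GTP added, mixtures warmed to 30 °C in a recording spectrophotometer, and assembly followed turbidimetrically. IC50 is the concentration inhibiting extent of assembly by 50% after 20 min.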

Another experiment has as its system MCF7. Briefly: Antiproliferative activity against human MCF7 cells after 48 hrs by MTT assay. The experiment is classed as functional, cell-based. Conditions: MCF7, 48 h. In a few lines: as §1
Experiment [3] deals with B16-F10. The experiment can be described thus: Cell cycle arrest in mouse B16F10 cells assessed as accumulation at S phase at 2 ug/ml after 24 hrs by flow cytometry analysis (reference value: 9.97 %). The experiment is classed as functional.
Experiment [4] relates to B16-F10. The experiment can be described thus: Cell cycle arrest in mouse B16F10 cells assessed as accumulation at Go/G1 phase at 2 ug/ml after 24 hrs by flow cytometry analysis (reference value: 70.4 %). In kind it is functional.
Experiment [5] has as its system B16-F10. The experiment can be described thus: Cell cycle arrest in mouse B16F10 cells assessed as accumulation at G2/M phase at 2 ug/ml after 24 hrs by flow cytometry analysis (reference value: 17.67 %). The experiment is classed as functional.
For experiment [6], the system named is B16-F10. Briefly: Cell cycle arrest in mouse B16F10 cells assessed as accumulation at G2/M phase at 1 ug/ml after 24 hrs by flow cytometry analysis (reference value: 17.67 %). The experiment is classed as functional.
For experiment [7], the system named is B16-F10. Briefly: Cell cycle arrest in mouse B16F10 cells assessed as accumulation at S phase at 1 ug/ml after 24 hrs by flow cytometry analysis (reference value: 9.97 %). The experiment is classed as functional.

The source of these data is ChEMBL document CHEMBL1926500, “Design, synthesis, biological evaluation and molecular modeling of 1,3,4-oxadiazoline analogs of combretastatin-A4 as novel antitubulin agents” (Bioorg Med Chem, 2012).

Take `CC(=O)N1N=C(c2ccc3ccccc3c2)OC1c1ccccc1` (centres undefined): the concentration for half-maximal inhibition (IC50) was determined as 2.57 µM in the experiment with B16-F10 [1], 2.11 µM in the experiment with HepG2, 21.2 µM in experiment [2] and 2.43 µM with MCF7. For the same compound, in [2], the pIC50 stood at 4.17.

`COc1ccc(C2OC(c3ccc4ccccc4c3)=NN2C(C)=O)cc1` (centres undefined): the IC50 worked out at 6.86 µM in the experiment with B16-F10 [1], 3.6 µM in the experiment with HepG2, 105 µM in experiment [2] and 7.35 µM with MCF7. Further, the negative logarithm of the IC50 (pIC50) in experiment [2] stood at 3.51.

Turning to `CC(=O)N1N=C(c2ccc3ccccc3c2)OC1c1ccccc1Br` (centres undefined), the IC50 with B16-F10 [1] worked out at 6.98 µM; in the experiment on HepG2, 3.98 µM; in experiment [2], 51.5 µM; in the experiment on MCF7 it was 5.49 µM. Further, in experiment [2], the pIC50 worked out at 3.88.

Consider `CC(=O)N1N=C(c2ccc3ccccc3c2)OC1c1cccc(Br)c1` (centres undefined), for which the half-inhibitory concentration (IC50) in the experiment with B16-F10 [1] stood at 2.36 µM; with HepG2, 1.68 µM; in experiment [2] it was 19.4 µM; in the experiment on MCF7 it was 2.34 µM. In [2], this compound gave a pIC50 of 4.3.

Turning to `CC(=O)N1N=C(c2ccc3ccccc3c2)OC1c1ccc(Br)cc1` (centres undefined), the half-maximal inhibitory concentration (IC50) in the experiment on B16-F10 [1] amounted to 4.68 µM; in the experiment with HepG2 it was 2.08 µM; in [2], 33.8 µM; in the experiment with MCF7 it was 5.07 µM. The compound further yielded a negative logarithm of the IC50 (pIC50) in experiment [2] of 4.06.

Take `CC(=O)N1N=C(c2ccc3ccccc3c2)OC1c1ccccc1Cl` (centres undefined): the IC50 with B16-F10 [1] worked out at 4.93 µM; in the experiment with HepG2, 4.32 µM; in experiment [2], 51.4 µM; in the experiment with MCF7, 2.36 µM. Besides, the pIC50 in [2] is reported as 3.83.

For `CC(=O)N1N=C(c2ccc3ccccc3c2)OC1c1ccc(Cl)cc1` (centres undefined), the IC50 was 2.48 µM with B16-F10 [1], 1.88 µM in the experiment on HepG2, 12.7 µM in experiment [2] and 2.63 µM in the experiment with MCF7. Also, in [2], the pIC50 turned out to be 4.44.

`CC(=O)N1N=C(c2ccc3ccccc3c2)OC1c1ccccc1F` (centres undefined): the half-inhibitory concentration (IC50) was 6.05 µM in the experiment with B16-F10 [1], 3.36 µM with HepG2, 48.1 µM in experiment [2] and 3.44 µM in the experiment on MCF7. Besides, the pIC50 in experiment [2] was 3.84.

For the compound `CC(=O)N1N=C(c2ccc3ccccc3c2)OC1c1cccc(F)c1` (centres undefined), the half-inhibitory concentration (IC50) in the experiment with B16-F10 [1] was 1.61 µM; with HepG2, 1.86 µM; in [2] it was 9.2 µM; in the experiment on MCF7, 1.98 µM. Moreover, the pIC50 in [2] was 4.55.

With `CC(=O)N1N=C(c2ccc3ccccc3c2)OC1c1ccc(F)cc1` (centres undefined), the IC50 in the experiment on B16-F10 [1] is 4.65 µM; with HepG2, 1.82 µM; in experiment [2], 28.1 µM; in the experiment with MCF7 it was 3.02 µM. In addition, the negative logarithm of the IC50 (pIC50) in experiment [2] is 4.07.

As for `CC(=O)N1N=C(c2ccc3ccccc3c2)OC1c1ccccc1[N+](=O)[O-]` (centres undefined), the half-inhibitory concentration (IC50) came out at 9.01 µM in the experiment on B16-F10 [1], 12.3 µM in the experiment on HepG2, 140 µM in experiment [2] and 18.2 µM in the experiment with MCF7. In [2], this compound had a pIC50 of 3.4.

With `CC(=O)N1N=C(c2ccc3ccccc3c2)OC1c1ccc([N+](=O)[O-])cc1` (centres undefined), the half-inhibitory concentration (IC50) was found to be 9.32 µM with B16-F10 [1], 8.1 µM with HepG2, 103 µM in experiment [2] and 7.59 µM in the experiment on MCF7. This compound also came in with a pIC50 in [2] of 3.54.

Regarding `CC(=O)N1N=C(c2ccc3ccccc3c2)OC1c1ccccc1O` (centres undefined), the IC50 in the experiment with B16-F10 [1] is 2.58 µM; with HepG2, 1.84 µM; in [2], 27.1 µM; with MCF7, 2.12 µM. The same compound gave a negative logarithm of the IC50 (pIC50) in experiment [2] of 4.08.

Turning to `CC(=O)N1N=C(c2ccc3ccccc3c2)OC1c1ccc2ccccc2c1` (centres undefined), the values for the Activity with B16-F10 [3], with B16-F10 [4] and in the experiment with B16-F10 [5] were 2.04%, 1.72% and 77.18%, respectively. Besides, the IC50 came out at 1.56 µM in the experiment with B16-F10 [1], 0.85 µM in the experiment on HepG2, 4.3 µM in [2] and 1.01 µM with MCF7. In experiment [2], the negative logarithm of the IC50 (pIC50) was 4.93.

In the case of `CC(=O)N1N=C(c2ccc3ccccc3c2)OC1c1ccccn1` (centres undefined), the IC50 is 7.18 µM in the experiment on B16-F10 [1], 5.26 µM with HepG2, 53.8 µM in experiment [2] and 6.02 µM in the experiment on MCF7. This compound had a pIC50 in experiment [2] of 3.77.

Take `CC(=O)N1N=C(c2ccc3ccccc3c2)OC1c1cccnc1` (centres undefined): the IC50 in the experiment with B16-F10 [1] was 3.06 µM; in the experiment with HepG2 it was 2.86 µM; in experiment [2] it was 20.1 µM; with MCF7, 2.61 µM. This compound also returned a negative logarithm of the IC50 (pIC50) in experiment [2] of 4.19.

Take `CC(=O)N1N=C(c2ccc3ccccc3c2)OC1c1ccncc1` (centres undefined): the IC50 in the experiment with B16-F10 [1] turned out to be 2.97 µM; in the experiment with HepG2, 2.17 µM; in [2] it was 22.8 µM; in the experiment on MCF7 it was 2.56 µM. In [2], this compound came in with a pIC50 of 4.14.

On to `CC(=O)N1N=C(c2ccc3ccccc3c2)OC1c1ccc(C)cc1` (centres undefined), for which the IC50 with B16-F10 [1] amounted to 3.85 µM; in the experiment on HepG2, 2.26 µM; in experiment [2], 30.5 µM; with MCF7, 2.9 µM. In addition, in experiment [2], the negative logarithm of the IC50 (pIC50) is 4.03.

Turning to `CC(=O)N1N=C(c2ccc3ccccc3c2)OC1c1ccsc1` (centres undefined), the IC50 with B16-F10 [1] was 8.56 µM; with HepG2 it was 6.82 µM; in [2], 51.9 µM; in the experiment on MCF7, 7.98 µM. This compound registered a pIC50 in experiment [2] of 3.79.

For the compound `CC(=O)N1N=C(c2ccc3ccccc3c2)OC1c1ccc(OCc2ccccc2)cc1` (centres undefined), the IC50 in the experiment with B16-F10 [1] turned out to be 8.08 µM; in the experiment on HepG2, 3.38 µM; in experiment [2] it was 58.2 µM; with MCF7, 5.49 µM. In addition, the pIC50 in experiment [2] is given as 3.86.

Turning to `COc1cc2c(c(OC)c1OC)-c1ccc(OC)c(=O)cc1[C@@H](NC(C)=O)CC2` [COLCHICINE], the Activity was found to be 75.24% in the experiment on B16-F10 [6] and 2.43% in the experiment with B16-F10 [7].

`COc1ccc(/C=C\c2cc(OC)c(OC)c(OC)c2)cc1O` [COMBRETASTATIN A4]: the concentration for half-maximal inhibition (IC50) in the experiment with B16-F10 [1] stood at 0.75 µM; with HepG2, 0.54 µM; in experiment [2], 2.9 µM; in the experiment on MCF7, 0.48 µM.
